In ChEMBL document CHEMBL1150807, “Daucane sesquiterpenes from Ferula hermonis” (J Nat Prod, 2001):
≈ marks a conversion by molar mass, not a printed value. Calls of active or inactive are those of the source. The rule behind the calls is not given here.

Tests used:
Staphylococcus aureus [1] = experiment: Antimicrobial activity against methicillin-resistant Staphylococcus aureus ATCC 43300; type: functional, organism-based
Method in brief: (§1)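 Broth microdilution in duplicate. Samples are dissolved in DMSO, serially diluted in normal saline, and mixed with inoculum from subcultured organism diluted in its incubation broth. The top final concentration is 50 µg/mL for pure compounds and 500 µg/mL for crude extracts. Controls are tetracycline, growth and media blank. OD630 is read before and after incubation, and percent growth is plotted against concentration to give IC50/MIC. MBC is found by plating 5 µL from each duplicate on agar.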

Candida albicans = experiment: Antimicrobial activity against Candida albicans ATCC 90028; type: functional
Method in brief: (§2)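 Subcultured organism diluted in its incubation broth for the inoculum. Samples were dissolved in DMSO, serially diluted in normal saline and tested in duplicate, starting at a final 50 µg/mL for pure compounds and 500 µg/mL for extracts. Growth and media-only controls were included. OD630 was read before and after incubation, and IC50/MIC was taken from percent growth versus concentration. MFC/MBC came from 5 µL subcultured onto agar.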

Cryptococcus neoformans = experiment: Antimicrobial activity against Cryptococcus neoformans ATCC 90113; type: functional; method in brief: as §2
Pseudomonas aeruginosa = experiment: Antimicrobial activity against Pseudomonas aeruginosa ATCC 27853; type: functional; method in brief: as §2
[2] = test system: Mycobacterium intracellulare; experiment: Antimicrobial activity against Mycobacterium intracellular ATCC 23068; type: functional
Method in brief: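 Inoculum was subcultured organism diluted in its incubation broth. Samples were dissolved in DMSO, serially diluted in saline and run in duplicate, with final concentrations starting at 50 µg/mL for pure compounds and 500 µg/mL for extracts. Tetracycline reference, growth and blank controls were included. Plates were inspected visually. MBC came from 5 µL of each well plated on agar.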

Aspergillus fumigatus = experiment: Antimicrobial activity against Aspergillus fumigatus ATCC 90906; type: functional
Method in brief: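 Growth was removed from a slant into 50 mL YPD broth for the inoculum. DMSO-dissolved samples were serially diluted in saline and run in duplicate, starting at a final 50 µg/mL for pure compounds and 500 µg/mL for extracts. Amphotericin B reference, growth and blank controls were included. Endpoints were read visually. MFC came from 5 µL of each duplicate transferred to agar.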

Staphylococcus aureus [3] = experiment: Antimicrobial activity against Staphylococcus aureus ATCC 29213; type: functional, organism-based; method in brief: as §1

Row | Compound | Activity (Staphylococcus aureus [1]) | Activity (Candida albicans) | Activity (Cryptococcus neoformans) | Activity (Pseudomonas aeruginosa) | Activity [2] | Activity (Aspergillus fumigatus) | Activity (Staphylococcus aureus [3]) | IC50 (Staphylococcus aureus [1]) [µg/mL] | MIC (Candida albicans) [µg/mL] | MIC (Cryptococcus neoformans) [µg/mL] | MIC (Pseudomonas aeruginosa) [µg/mL] | MIC [2] [µg/mL] | MIC (Aspergillus fumigatus) [µg/mL] | IC50 (Staphylococcus aureus [3]) [µg/mL]
1 | COc1cc(C(=O)OCC2=CC[C@@]3(C)CCC(C(C)C)=C3CC2)ccc1O | inactive | inactive | inactive | inactive | inactive | inactive | inactive |  |  |  |  |  |  | 
2 | CC(C)C1=C2CCC(COC(=O)c3ccc(O)cc3)=CC[C@@]2(C)CC1 |  |  |  |  |  |  |  | 2 (≈ 5.87 µM) | 6.25 (≈ 18.4 µM) | 6.25 (≈ 18.4 µM) | 6.25 (≈ 18.4 µM) | 6.25 (≈ 18.4 µM) | 6.25 (≈ 18.4 µM) | 1.5 (≈ 4.41 µM)
3 | CC1=CC[C@@]2(C)CC[C@@](O)(C(C)C)[C@@H]2[C@@H](O)C1 | inactive | inactive | inactive | inactive | inactive | inactive | inactive |  |  |  |  |  |  | 
4 | CC(C)[C@]1(O)CC[C@]2(C)C[C@@H]3O[C@]3(C)C[C@H](O)[C@H]21 | inactive | inactive | inactive | inactive | inactive | inactive | inactive |  |  |  |  |  |  | 
5 | CC1=CC[C@@]2(C)CC[C@@](O)(C(C)C)[C@@H]2[C@@H](OC(=O)c2ccccc2)C1 | inactive | inactive | inactive | inactive | inactive | inactive | inactive |  |  |  |  |  |  | 
